In brackets after ≈: the same amount, converted by molar mass. Numbered stars: 1 amine (or outer) side, 2 acyl side, 3 side chain; on linkers, the order of the positions; unused ones are H or OH. Bridge positions count the residues as written; N and C are the ends. Square brackets hold non-standard residues; d marks the D form. Peptide text beside a SMILES is read from it. I, II: the chains in the order shown. X1 = NC(=O)[C@H](Cc1cn(CCOCCOCCOCCC(=O)[*:2])nn1)N[*:1]; X3 = NC(=O)[C@H](Cc1cn(CCCCC(=O)[*:2])nn1)N[*:1]; X2 = NC(=O)[C@H](Cc1cn(CC(=O)[*:2])nn1)N[*:1]; Tle = CC(C)(C)[C@H](N)C(=O)O; dDab = NCC[C@@H](N)C(=O)O; hSer = N[C@@H](CCO)C(=O)O; Dab = NCC[C@H](N)C(=O)O
Tests used:
Assay type in all cases: functional
[1] = tested on: Staphylococcus aureus; assay: Antibacterial activity against methicillin resistant Staphylococcus aureus USA300 by measuring MIC after 16 hrs by broth microdilution method
In short: (§1)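 CLSI broth microdilution. Strains grown from glycerol stocks on blood agar 16 h at 37 °C; colonies used to inoculate CAMHB containing 10 mg L–1 Mg2+ and 25 mg L–1 Ca2+. Peptides dissolved in CAMHB with 0.002% (v/v) final polysorbate-80, serially diluted in polypropylene plates; inoculum 5 × 10^5 CFU mL–1. Sealed, 16 h at 37 °C, growth scored visually. MIC in μg/mL; three or more measurements on multiple days.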

[2] = tested on: Acinetobacter baumannii; assay: Antibacterial activity against Acinetobacter baumannii ATCC 9955 assessed as inhibition of bacterial growth after 16 hrs by broth microdilution method
In short: (§2)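 MIC per CLSI broth microdilution. Strains streaked from glycerol stocks on blood agar, 16 h at 37 °C. Single colonies inoculated into cation-adjusted Mueller-Hinton broth (10 mg L–1 Mg2+, 25 mg L–1 Ca2+). Peptides serially diluted in this broth with 0.002% (v/v) final polysorbate-80 in polypropylene plates. Inoculum 5 × 10^5 CFU mL–1. Plates sealed, 16 h at 37 °C, growth scored visually. MIC in μg/mL, triplicates on two separate days.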

[3] = tested on: Acinetobacter baumannii; assay: Antibacterial activity against multidrug-resistant Acinetobacter baumannii assessed as inhibition of bacterial growth after 16 hrs by broth microdilution method; in short: as §1
[4] = tested on: Klebsiella pneumoniae; assay: Antibacterial activity against Klebsiella pneumoniae ATCC 11228 assessed as inhibition of bacterial growth after 16 hrs by broth microdilution method; in short: as §2
[5] = tested on: Pseudomonas aeruginosa; assay: Antibacterial activity against Pseudomonas aeruginosa ATCC 27853 assessed as inhibition of bacterial growth after 16 hrs by broth microdilution method; in short: as §2
[6] = tested on: Pseudomonas aeruginosa; assay: Antibacterial activity against Pseudomonas aeruginosa NRZ 08418 producing NDM1 assessed as inhibition of bacterial growth after 16 hrs by broth microdilution method; in short: as §2
[7] = tested on: Pseudomonas aeruginosa; assay: Antibacterial activity against Pseudomonas aeruginosa producing NDM1 assessed as inhibition of bacterial growth after 16 hrs by broth microdilution method; in short: as §1
[8] = tested on: Pseudomonas aeruginosa; assay: Antibacterial activity against Pseudomonas aeruginosa M-120 assessed as inhibition of bacterial growth after 16 hrs by broth microdilution method; in short: as §2
[9] = tested on: Escherichia coli; assay: Antibacterial activity against Escherichia coli producing MCR2 assessed as inhibition of bacterial growth after 16 hrs by broth microdilution method; in short: as §2
[10] = tested on: Escherichia coli; assay: Antibacterial activity against Escherichia coli producing MCR3 assessed as inhibition of bacterial growth after 16 hrs by broth microdilution method; in short: as §2
[11] = tested on: Acinetobacter baumannii; assay: Antibacterial activity against Acinetobacter baumannii NRZ 00687 producing NDM2 assessed as inhibition of bacterial growth after 16 hrs by broth microdilution method; in short: as §2
[12] = tested on: Escherichia coli; assay: Antibacterial activity against Escherichia coli ATCC 35218 assessed as inhibition of bacterial growth after 16 hrs by broth microdilution method; in short: as §2
[13] = tested on: Escherichia coli; assay: Antibacterial activity against Escherichia coli producing MCR1 assessed as inhibition of bacterial growth after 16 hrs by broth microdilution method; in short: as §2
[14] = tested on: Acinetobacter baumannii; assay: Antibacterial activity against Acinetobacter baumannii ATCC 17978 assessed as inhibition of bacterial growth after 16 hrs by broth microdilution method; in short: as §2
[15] = tested on: Klebsiella pneumoniae; assay: Antibacterial activity against Klebsiella pneumoniae producing NDM1 assessed as inhibition of bacterial growth after 16 hrs by broth microdilution method; in short: as §2
[16] = tested on: Escherichia coli; assay: Antibacterial activity against Escherichia coli producing NDM1 assessed as inhibition of bacterial growth after 16 hrs by broth microdilution method; in short: as §1

| SMILES | MIC [1] | MIC [2] | MIC [3] | MIC [4] | MIC [5] | MIC [6] | MIC [7] | MIC [8] | MIC [9] | MIC [10] | MIC [11] | MIC [12] | MIC [13] | MIC [14] | MIC [15] | MIC [16] |
| --- | --- | --- | --- | --- | --- | --- | --- | --- | --- | --- | --- | --- | --- | --- | --- | --- |
| CC(C)[C@@H]1NC(=O)[C@@H]2CCCN2C(=O)[C@@H](C)NC(=O)[C@H](CO)NC(=O)[C@H](C)NC(=O)[C@H](C(C)(C)C)NC(=O)[C@H](CCO)NC(=O)[C@H](Cc2c[nH]c3ccccc23)NC(=O)[C@H](CCO)NC(=O)[C@@H](CCN)NC(=O)[C@H](CCC(N)=O)NC(=O)[C@H](CCN)NC(=O)[C@H](Cc2ccc(O)cc2)NC(=O)[C@H]([C@@H](C)O)NC1=O (cyclo([dDab][hSer]W[hSer][Tle]AS[dA]PVTY[Dab]Q)) | > 64 µg/mL |  |  |  |  |  |  |  |  |  |  |  |  |  |  |  |
| CC(C)C[C@@H]1NC(=O)[C@@H](CC(C)C)NC(=O)[C@H](CCN)NC(=O)[C@@H](NC(=O)Cn2cc(C[C@H](NC(=O)CC[C@@H]3NC(=O)[C@H](CCN)NC(=O)[C@H](Cc4ccc(O)cc4)NC(=O)[C@H]([C@@H](C)O)NC(=O)[C@H](C(C)C)NC(=O)[C@@H]4CCCN4C(=O)[C@@H](C)NC(=O)[C@H](CO)NC(=O)[C@H](C)NC(=O)[C@H](C(C)(C)C)NC(=O)[C@H](CCO)NC(=O)[C@H](Cc4c[nH]c5ccccc45)NC(=O)[C@H](CCO)NC(=O)[C@@H](CCN)NC3=O)C(N)=O)nn2)CCNC(=O)[C@H]([C@@H](C)O)NC(=O)[C@H](CCN)NC(=O)[C@H](CCN)NC1=O (I: cyclo([dDab][hSer]W[hSer][Tle]AS[dA]PVTY[Dab]E) / II: [Dab][Dab][dL]L[Dab][Dab]T; linker I:14-II:N via X2; lactam II:1-II:C) | > 64 µg/mL | 64 µg/mL (≈ 26.4 µM) | 32 µg/mL (≈ 13.2 µM) | 16 µg/mL (≈ 6.6 µM) | 64 µg/mL (≈ 26.4 µM) | 64 µg/mL (≈ 26.4 µM) | 32 µg/mL (≈ 13.2 µM) | 64 µg/mL (≈ 26.4 µM) | 32 µg/mL (≈ 13.2 µM) | 64 µg/mL (≈ 26.4 µM) | 64 µg/mL (≈ 26.4 µM) |  |  |  |  |  |
| CC(C)C[C@@H]1NC(=O)[C@@H](CC(C)C)NC(=O)[C@H](CCN)NC(=O)[C@@H](NC(=O)[C@H](CCN)NC(=O)[C@@H](NC(=O)CCOCCOCCOCCn2cc(C[C@H](NC(=O)CC[C@@H]3NC(=O)[C@H](CCN)NC(=O)[C@H](Cc4ccc(O)cc4)NC(=O)[C@H]([C@@H](C)O)NC(=O)[C@H](C(C)C)NC(=O)[C@@H]4CCCN4C(=O)[C@@H](C)NC(=O)[C@H](CO)NC(=O)[C@H](C)NC(=O)[C@H](C(C)(C)C)NC(=O)[C@H](CCO)NC(=O)[C@H](Cc4c[nH]c5ccccc45)NC(=O)[C@H](CCO)NC(=O)[C@@H](CCN)NC3=O)C(N)=O)nn2)[C@@H](C)O)CCNC(=O)[C@H]([C@@H](C)O)NC(=O)[C@H](CCN)NC(=O)[C@H](CCN)NC1=O (I: cyclo([dDab][hSer]W[hSer][Tle]AS[dA]PVTY[Dab]E) / II: T[Dab][Dab][Dab][dL]L[Dab][Dab]T; linker I:14-II:N via X1; lactam II:3-II:C) | > 64 µg/mL | 8 µg/mL (≈ 2.88 µM) | 4 µg/mL (≈ 1.44 µM) | 8 µg/mL (≈ 2.88 µM) | 4 µg/mL (≈ 1.44 µM) |  | 4 µg/mL (≈ 1.44 µM) | 8 µg/mL (≈ 2.88 µM) | 16 µg/mL (≈ 5.77 µM) |  | 2 µg/mL (≈ 0.721 µM) | 2 µg/mL (≈ 0.721 µM) | 16 µg/mL (≈ 5.77 µM) |  |  |  |
| CC(C)C[C@@H]1NC(=O)[C@@H](CC(C)C)NC(=O)[C@H](CCN)NC(=O)[C@@H](NC(=O)[C@H](CCN)NC(=O)[C@@H](NC(=O)CCCCn2cc(C[C@H](NC(=O)CC[C@@H]3NC(=O)[C@H](CCN)NC(=O)[C@H](Cc4ccc(O)cc4)NC(=O)[C@H]([C@@H](C)O)NC(=O)[C@H](C(C)C)NC(=O)[C@@H]4CCCN4C(=O)[C@@H](C)NC(=O)[C@H](CO)NC(=O)[C@H](C)NC(=O)[C@H](C(C)(C)C)NC(=O)[C@H](CCO)NC(=O)[C@H](Cc4c[nH]c5ccccc45)NC(=O)[C@H](CCO)NC(=O)[C@@H](CCN)NC3=O)C(N)=O)nn2)[C@@H](C)O)CCNC(=O)[C@H]([C@@H](C)O)NC(=O)[C@H](CCN)NC(=O)[C@H](CCN)NC1=O (I: cyclo([dDab][hSer]W[hSer][Tle]AS[dA]PVTY[Dab]E) / II: T[Dab][Dab][Dab][dL]L[Dab][Dab]T; linker I:14-II:N via X3; lactam II:3-II:C) | > 64 µg/mL | 2 µg/mL (≈ 0.749 µM) | 2 µg/mL (≈ 0.749 µM) | 2 µg/mL (≈ 0.749 µM) |  | 4 µg/mL (≈ 1.5 µM) | 2 µg/mL (≈ 0.749 µM) |  | 4 µg/mL (≈ 1.5 µM) |  |  | 1 µg/mL (≈ 0.375 µM) | 4 µg/mL (≈ 1.5 µM) | 1 µg/mL (≈ 0.375 µM) | 4 µg/mL (≈ 1.5 µM) |  |
| CC(C)C[C@@H]1NC(=O)[C@@H](CC(C)C)NC(=O)[C@H](CCN)NC(=O)[C@@H](NC(=O)[C@H](CCN)NC(=O)[C@@H](NC(=O)[C@H](CCN)NC(=O)CC[C@@H]2NC(=O)[C@H](CCN)NC(=O)[C@H](Cc3ccc(O)cc3)NC(=O)[C@H]([C@@H](C)O)NC(=O)[C@H](C(C)C)NC(=O)[C@@H]3CCCN3C(=O)[C@@H](C)NC(=O)[C@H](CO)NC(=O)[C@H](C)NC(=O)[C@H](C(C)(C)C)NC(=O)[C@H](CCO)NC(=O)[C@H](Cc3c[nH]c4ccccc34)NC(=O)[C@H](CCO)NC(=O)[C@@H](CCN)NC2=O)[C@@H](C)O)CCNC(=O)[C@H]([C@@H](C)O)NC(=O)[C@H](CCN)NC(=O)[C@H](CCN)NC1=O (I: cyclo([dDab][hSer]W[hSer][Tle]AS[dA]PVTY[Dab]E) / II: [Dab]T[Dab][Dab][Dab][dL]L[Dab][Dab]T; amide I:14-II:N; lactam II:4-II:C) | > 6.4 µg/mL | 0.2 µg/mL (≈ 0.079 µM) | 0.2 µg/mL (≈ 0.079 µM) |  |  | 0.8 µg/mL (≈ 0.316 µM) | 0.4 µg/mL (≈ 0.158 µM) |  | 0.2 µg/mL (≈ 0.079 µM) | 0.2 µg/mL (≈ 0.079 µM) |  | 0.2 µg/mL (≈ 0.079 µM) | 0.2 µg/mL (≈ 0.079 µM) |  | 0.8 µg/mL (≈ 0.316 µM) | 0.1 µg/mL (≈ 0.0395 µM) |
| CC(C)C[C@@H]1NC(=O)[C@@H](CC(C)C)NC(=O)[C@H](CCN)NC(=O)[C@@H](NC(=O)[C@H](CCN)NC(=O)[C@@H](NC(=O)Cn2cc(C[C@H](NC(=O)CC[C@@H]3NC(=O)[C@H](CCN)NC(=O)[C@H](Cc4ccc(O)cc4)NC(=O)[C@H]([C@@H](C)O)NC(=O)[C@H](C(C)C)NC(=O)[C@@H]4CCCN4C(=O)[C@@H](C)NC(=O)[C@H](CO)NC(=O)[C@H](C)NC(=O)[C@H](C(C)(C)C)NC(=O)[C@H](CCO)NC(=O)[C@H](Cc4c[nH]c5ccccc45)NC(=O)[C@H](CCO)NC(=O)[C@@H](CCN)NC3=O)C(N)=O)nn2)[C@@H](C)O)CCNC(=O)[C@H]([C@@H](C)O)NC(=O)[C@H](CCN)NC(=O)[C@H](CCN)NC1=O (I: cyclo([dDab][hSer]W[hSer][Tle]AS[dA]PVTY[Dab]E) / II: T[Dab][Dab][Dab][dL]L[Dab][Dab]T; linker I:14-II:N via X2; lactam II:3-II:C) | > 6.4 µg/mL | 2 µg/mL (≈ 0.761 µM) | 1 µg/mL (≈ 0.381 µM) |  | 1 µg/mL (≈ 0.381 µM) |  | 2 µg/mL (≈ 0.761 µM) | 4 µg/mL (≈ 1.52 µM) | 2 µg/mL (≈ 0.761 µM) |  | 0.5 µg/mL (≈ 0.19 µM) | 0.5 µg/mL (≈ 0.19 µM) | 2 µg/mL (≈ 0.761 µM) |  | 2 µg/mL (≈ 0.761 µM) |  |
